Laboratory results from paper PMC3358452 (Chemical Research in Toxicology, 2012).
Like-named read-outs stand apart in the source and are kept apart here.

Legend:
[1] = pKa of; assay type: physicochemical; settings: Calculated pKa, 25 °C, buffer 0.05 M, AH/A- = 1.0
Outline: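 pH was measured in solutions of the sodium salt of the acid, measured gravimetrically and partially neutralized with HCl. Solutions held 5% by volume acetonitrile, with ionic strength balanced by KCl. […] Mean and SD of duplicates at 25 °C.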

[2] = tested on: F344 rat liver
[3] = Lower limit of KO by monitoring disappearance of the lactone multiplets; assay type: physicochemical; settings: D2O, 1 M DClO4, lactone multiplets monitored to equilibrium
[4] = Kinetics of decay; assay type: physicochemical; settings: for half-life at 0.0013 M: buffered aqueous solution, pH 7, t1/2 for decay
Outline: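 The first check was in D2O with 0.005 M DCl, 0.005 M lactone and 0.005 M acetonitrile as internal standard, at 25 °C. Loss of the C-6 1H-NMR resonances at 4.78 ppm was compared with UV decay at 225 nm. The extended UV runs used 220–235 nm, 5% acetonitrile/H2O, ionic strength 1 M (KCl), 25 °C and 0.0013 M lactone. Buffers were formic, acetic, cacodylic and ethylphosphonic.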

[5] = assay type: physicochemical
Outline: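 Reverse-phase HPLC quantified lactone left after an acidic aqueous solution reached equilibrium at 25 °C. The solution initially held 0.05 M lactone, measured gravimetrically, in 5% by volume acetonitrile. Ionic strength was set with KCl and hydrogen ion concentration varied. Remaining lactone was interpolated from a standard curve; triplicate injections per determination.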

[6] = group 2: AFB1 followed by 1 (1.32 g over 12 weeks), mean ± SEM
[7] = group 3: 1 only (1.32 g over 12 weeks)
[8] = fit of log ko vs pH, 25 °C, ionic strength 1 M (KCl), 5% by volume acetonitrile

Compound: O=C(O)COCCO [compound 2, 2-(2-hydroxyethoxy) acetic acid]
- pKa ([1]; ionic strength 0.05 M): 3.43
- pKa ([1]; ionic strength 0.25 M (KCl)): 3.36
- pKa ([1]; ionic strength 0.35 M (KCl)): 3.36
- pKa ([1]; ionic strength 0.45 M (KCl)): 3.36
- pKa ([1]; ionic strength 0.55 M (KCl)): 3.38

Compound: aflatoxin B1 [AFB1, reference compound]
- Foci per cubic cm (morphometric) ([2]; rat, in vivo): 1230 ± 410
- Mean Diameter of foci (morphometric) ([2]; rat, in vivo): 227 ± 35 microns
- Mean Foci Counted (observed) ([2]; rat, in vivo): 44 ± 8
- Volume % of liver occupied by GST-P positive foci ([2]; rat, in vivo): 3.1 ± 1.0%
- average size of observed GST-P positive foci ([2]; rat, in vivo): > 200 µm

Compound: O=C1COCCO1 [compound 1, 1,4-Dioxan-2-one]
- KO, lower limit value [3]: > 50
- average size of observed GST-P positive foci ([2]; group 2 (AFB1 + 1), data not shown): > 200 µm
- Foci per cubic cm (morphometric) [2, 6]: 1190 ± 230
- Mean Diameter of foci (morphometric) [2, 6]: 210 ± 32 microns
- Volume % of liver occupied by GST-P positive foci [2, 6]: 2.1 ± 0.7%
- diameter of the single focus observed ([2]; group 3 (1 only)): 65 µm
- Mean Diameter of foci (morphometric) [2, 7]: 65 microns
- Volume % of liver occupied by GST-P positive foci [2, 7]: 0.001%
- Foci per cubic cm (morphometric) ([2]; group 3: 1 only (1.32 g over 12 weeks), mean ± SEM): 6.1 ± 6.1
- Mean Foci Counted (observed) ([2]; group 3: 1 only, gavage 3 days/week for 12 weeks (1.32 g total), mean ± SEM): 0.1 ± 0.1
- first order rate constant of decay (NMR) ([4]; 1H-NMR, D2O, 0.005 M DCl, 25 °C): 0.017 ± 0.002 min⁻¹
- first order rate constant of decay (UV) ([4]; UV spectrophotometry, D2O, 0.005 M DCl, 25 °C): 0.016 ± 0.001 min⁻¹
- half-life at 0.0013 M ([4]; pH 7): 2.12 h
- half-life at 0.0013 M ([4]; pH = 7.0, 25 °C): ~2 h
- factor by which 1 is more reactive toward hydroxide ion than valerolactone ([4]; comparison with literature rate constant): ~ 1500
- kH+, hydrogen ion catalyzed rate constant for solvolysis [4, 8]: 1.1 (± 0.1) M^−1 min^−1
- kOH, hydroxide ion catalyzed rate constant [4, 8]: 4.1 (± 0.3) × 10^4 M^−1 min^−1
- kw, water catalyzed (pH-independent) rate constant [4, 8]: 9.9 (± 0.5) × 10^−4 min^−1
- KOA, equilibrium constant between 1 and carboxylic acid anion 3 and the proton (KOA = Ka × KO) ([5]; 25 °C, ionic strength 1M (KCl), 5% by volume acetonitrile): 0.034 ± 0.002 M
- Ko, equilibrium constant for lactone 1 and its open-chain acid form ([5]; 25 °C, [HCl] 0.05 M, total ionic strength 0.05 M, 5% by volume acetonitrile): 71
- Ko, equilibrium constant for lactone 1 and its open-chain acid form ([5]; 25 °C, [HCl] 0.10 M, total ionic strength 1.0 M (KCl), 5% by volume acetonitrile): 70
- Ko, equilibrium constant for lactone 1 and its open-chain acid form ([5]; 25 °C, [HCl] 0.20 M, total ionic strength 1.0 M (KCl), 5% by volume acetonitrile): 70
- KO, equilibrium constant between 1 and hydrolysis product 2 ([5]; acidic aqueous media, 25 °C, ionic strength 1M (KCl), 5% by volume acetonitrile): 70 ± 3.5
- lactone as percent of the total species at equilibrium ([5]; pH = 7): ~ 3 ×10^−4%
